The values below come from ChEMBL document CHEMBL1122583, “Structure-activity relationships among DNA gyrase inhibitors. Synthesis and biological evaluation of 1,2-dihydro-4, 4-dimethyl-1-oxo-2-naphthalenecarboxylic acids as 1-carba bioisosteres of oxolinic acid” (1984).

Converted amounts (≈) assume the structure as drawn. A value given as a limit tells only on which side of the number the result lay.

The subject of one test is Candida albicans. Nature of the test: In vitro antifungal activity against Candida albicans (ATCC 10231). The class given is functional.
In test [1] the test system is Salmonella enterica subsp. enterica serovar Gallinarum. The test is described as follows: In vitro antifungal activity against Salmonella gallinarum (ATCC 9184). It is filed as functional.
Test [2] deals with Mycolicibacterium smegmatis. The test is described as follows: In vitro antifungal activity against Mycobacterium smegmatis (ATCC 607). It is filed as functional.
Another test concerns Staphylococcus aureus. The test is described as follows: In vitro antifungal activity against Staphylococcus aureus (ATCC 13709). The class given is functional.
The next test has as its system Klebsiella pneumoniae. Nature of the test: In vitro antifungal activity against Klebsiella pneumoniae AD (ATCC 10031). It is filed as functional.
A further test concerns Escherichia coli. The test is described as follows: In vitro antifungal activity against Escherichia coli (ATCC 9637). The class given is functional.
In the next test the test system is Nucleic Acid. Nature of the test: In vitro DNA gyrase inhibition activity. The class given is nucleic-acid assay. The procedure, abridged: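 DNA gyrase holoenzyme, purified using a heparin-Sepharose affinity column in place of the DEAE-cellulose step. Supercoiling of relaxed ColE1 plasmid was run on 1% agarose horizontal gels. Relaxed and supercoiled bands were quantified by densitometry of photographic negatives. Because inhibition is noncompetitive, Ki was taken as the concentration giving 50% inhibition of supercoil band formation.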

Turning to `CCn1cc(C(=O)O)c(=O)c2cc3c(cc21)OCO3` [OXOLINIC ACID], the MIC – broadly, the lowest concentration found to suppress growth – with Candida albicans is over 100 µg/mL; in test [1], 0.78 µg/mL (≈ 2.99 µM); in test [2], 50 µg/mL (≈ 191 µM); in the test with Staphylococcus aureus it was 3.13 µg/mL (≈ 12 µM); with Klebsiella pneumoniae, under 0.1 µg/mL; in the test on Escherichia coli, 0.78 µg/mL (≈ 2.99 µM).

`CC1(C)C=C(C(=O)O)C(=O)c2ccc3c(c21)OCC3`: the MIC (in the test with Candida albicans; in test [1]; in test [2]; with Staphylococcus aureus; against Klebsiella pneumoniae; in the test on Escherichia coli) was over 100 µg/mL each time. Besides, in the test on Nucleic Acid, the Ki (concentration giving 50% inhibition of gyrase supercoiling) stood at 300 µg/mL.

Take `CC1(C)C=C(C(=O)O)C(=O)c2cc3c(cc21)OCO3`: the MIC was over 500 µg/mL in the test with Candida albicans; 500 µg/mL (≈ 1920 µM) in test [1]; 500 µg/mL (≈ 1920 µM) in test [2]; 500 µg/mL (≈ 1920 µM) against Staphylococcus aureus; over 500 µg/mL with Klebsiella pneumoniae; over 500 µg/mL against Escherichia coli. In addition, the Ki (concentration giving 50% inhibition of gyrase supercoiling) in the test on Nucleic Acid stood at 300 µg/mL.

Consider `CC1(C)C=C(C(=O)O)C(=O)c2ccccc21`, for which the MIC is over 250 µg/mL against Candida albicans; 50 µg/mL (≈ 231 µM) in test [1]; 50 µg/mL (≈ 231 µM) in test [2]; 6.25 µg/mL (≈ 28.9 µM) in the test with Staphylococcus aureus; over 250 µg/mL in the test with Klebsiella pneumoniae; over 250 µg/mL against Escherichia coli. The molecule further displayed a Ki (concentration giving 50% inhibition of gyrase supercoiling) with Nucleic Acid of 2000 µg/mL.

In the case of `COc1cc2c(cc1OC)C(C)(C)C=C(C(=O)O)C2=O`, the MIC (in the test with Candida albicans; in test [1]; in test [2]; with Staphylococcus aureus; against Klebsiella pneumoniae; in the test with Escherichia coli) was over 100 µg/mL throughout. The Ki (concentration giving 50% inhibition of gyrase supercoiling) in the test on Nucleic Acid was over 1000 µg/mL.

Take `CCn1cc(C(=O)O)c(=O)c2ccc(C)nc21` [NALIDIXIC ACID]: the MIC against Candida albicans is over 100 µg/mL; in test [1], 12.5 µg/mL (≈ 53.8 µM); in test [2] it was over 100 µg/mL; against Staphylococcus aureus, 100 µg/mL (≈ 431 µM); in the test on Klebsiella pneumoniae, 3.13 µg/mL (≈ 13.5 µM); against Escherichia coli it was 12.5 µg/mL (≈ 53.8 µM).

Regarding `CC1(C)C=C(C(=O)O)C(=O)c2cc3c(cc21)CCO3`, the MIC against Candida albicans is over 500 µg/mL; in test [1], 500 µg/mL (≈ 1940 µM); in test [2], 500 µg/mL (≈ 1940 µM); against Staphylococcus aureus, 500 µg/mL (≈ 1940 µM); against Klebsiella pneumoniae, over 500 µg/mL; against Escherichia coli it was over 500 µg/mL. Besides, the Ki (concentration giving 50% inhibition of gyrase supercoiling) in the test on Nucleic Acid came out at 300 µg/mL.
